Assay results taken from ChEMBL document CHEMBL1765068, “Role of the side chain stereochemistry in the α-glucosidase inhibitory activity of kotalanol, a potent natural α-glucosidase inhibitor” (Bioorg Med Chem, 2011).

What was measured:
[1] = Inhibition of rat small intestinal maltase after 30 mins
[2] = molecular target: T1, Sucrase-isomaltase, intestinal (Rattus norvegicus, UniProt P23739); assay: Inhibition of rat small intestinal isomaltase after 30 mins
How it was run: (§1)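 Enzyme source was rat small-intestinal brush-border membrane vesicles suspended in 0.1 M maleate buffer, pH 6.0. Substrate solutions were maltose 74 mM (maltase), sucrose 74 mM (sucrase) and isomaltose 7.4 mM (isomaltase). Glucose was measured by glucose oxidase. IC50 was read graphically from % inhibition versus log concentration.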

[3] = molecular target: T1, Sucrase-isomaltase, intestinal; assay: Inhibition of rat small intestinal sucrase after 30 mins
How it was run: as §1

[4] = molecular target: Sucrase-isomaltase, intestinal (Rattus norvegicus) (UniProt P23739); settings: 100 ug/ml
[5] = molecular target: Lysosomal alpha-glucosidase (Rattus norvegicus) (UniProt Q6P7A9); settings: 100 ug/ml
Chain of Lysosomal alpha-glucosidase (Rattus norvegicus) (Q6P7A9 whole entry): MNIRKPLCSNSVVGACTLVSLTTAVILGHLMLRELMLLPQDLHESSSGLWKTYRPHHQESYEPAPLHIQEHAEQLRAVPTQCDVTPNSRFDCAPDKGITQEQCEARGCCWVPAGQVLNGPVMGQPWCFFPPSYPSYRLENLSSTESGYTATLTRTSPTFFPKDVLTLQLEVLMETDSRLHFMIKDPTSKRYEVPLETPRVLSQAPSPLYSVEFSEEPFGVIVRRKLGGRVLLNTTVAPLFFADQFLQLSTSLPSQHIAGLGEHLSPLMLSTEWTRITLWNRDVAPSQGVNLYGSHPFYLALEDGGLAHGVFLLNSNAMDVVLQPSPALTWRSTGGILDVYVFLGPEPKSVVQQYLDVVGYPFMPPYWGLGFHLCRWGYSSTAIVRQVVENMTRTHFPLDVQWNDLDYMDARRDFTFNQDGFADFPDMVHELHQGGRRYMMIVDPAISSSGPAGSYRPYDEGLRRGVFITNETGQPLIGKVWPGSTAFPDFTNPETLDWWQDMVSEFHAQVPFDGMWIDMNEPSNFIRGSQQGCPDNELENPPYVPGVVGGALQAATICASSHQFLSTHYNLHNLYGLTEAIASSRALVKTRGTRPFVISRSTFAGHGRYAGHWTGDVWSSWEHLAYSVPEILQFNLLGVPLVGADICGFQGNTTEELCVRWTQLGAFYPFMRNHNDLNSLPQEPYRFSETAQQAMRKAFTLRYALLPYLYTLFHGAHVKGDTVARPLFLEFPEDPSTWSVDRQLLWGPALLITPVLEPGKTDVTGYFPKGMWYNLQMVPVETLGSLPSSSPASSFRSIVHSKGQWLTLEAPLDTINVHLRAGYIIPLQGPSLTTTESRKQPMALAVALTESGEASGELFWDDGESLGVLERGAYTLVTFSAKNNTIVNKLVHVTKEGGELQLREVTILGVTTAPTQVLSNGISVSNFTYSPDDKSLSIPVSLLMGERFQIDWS

T1 sequence (P23739 1-1013 limits assumed): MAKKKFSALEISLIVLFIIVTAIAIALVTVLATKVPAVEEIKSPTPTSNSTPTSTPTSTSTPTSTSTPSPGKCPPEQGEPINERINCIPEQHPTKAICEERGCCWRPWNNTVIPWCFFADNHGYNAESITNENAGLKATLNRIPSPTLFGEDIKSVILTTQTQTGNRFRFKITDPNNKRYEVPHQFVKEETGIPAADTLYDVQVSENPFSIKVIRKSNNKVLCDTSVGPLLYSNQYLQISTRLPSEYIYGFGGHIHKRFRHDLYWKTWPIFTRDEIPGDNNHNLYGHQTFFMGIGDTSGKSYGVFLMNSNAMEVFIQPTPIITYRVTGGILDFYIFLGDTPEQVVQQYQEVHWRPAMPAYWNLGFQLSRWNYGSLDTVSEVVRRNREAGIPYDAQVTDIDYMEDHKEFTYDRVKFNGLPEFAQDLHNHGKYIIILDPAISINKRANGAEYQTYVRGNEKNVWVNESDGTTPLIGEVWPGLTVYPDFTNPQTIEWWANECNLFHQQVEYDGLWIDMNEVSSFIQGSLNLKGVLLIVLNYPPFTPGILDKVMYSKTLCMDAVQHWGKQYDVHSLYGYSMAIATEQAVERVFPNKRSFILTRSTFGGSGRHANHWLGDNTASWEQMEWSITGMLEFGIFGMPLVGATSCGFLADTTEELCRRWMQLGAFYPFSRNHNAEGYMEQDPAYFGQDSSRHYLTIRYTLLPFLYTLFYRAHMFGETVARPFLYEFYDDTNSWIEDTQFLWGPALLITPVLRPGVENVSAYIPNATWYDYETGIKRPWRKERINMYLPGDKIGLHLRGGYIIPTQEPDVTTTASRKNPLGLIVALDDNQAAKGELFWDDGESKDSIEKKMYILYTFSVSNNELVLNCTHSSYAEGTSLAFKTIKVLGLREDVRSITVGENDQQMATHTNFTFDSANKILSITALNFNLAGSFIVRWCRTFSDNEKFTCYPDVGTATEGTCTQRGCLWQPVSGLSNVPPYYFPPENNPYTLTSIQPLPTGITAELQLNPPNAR
T1 sequence (P23739 1014-1841 limits assumed): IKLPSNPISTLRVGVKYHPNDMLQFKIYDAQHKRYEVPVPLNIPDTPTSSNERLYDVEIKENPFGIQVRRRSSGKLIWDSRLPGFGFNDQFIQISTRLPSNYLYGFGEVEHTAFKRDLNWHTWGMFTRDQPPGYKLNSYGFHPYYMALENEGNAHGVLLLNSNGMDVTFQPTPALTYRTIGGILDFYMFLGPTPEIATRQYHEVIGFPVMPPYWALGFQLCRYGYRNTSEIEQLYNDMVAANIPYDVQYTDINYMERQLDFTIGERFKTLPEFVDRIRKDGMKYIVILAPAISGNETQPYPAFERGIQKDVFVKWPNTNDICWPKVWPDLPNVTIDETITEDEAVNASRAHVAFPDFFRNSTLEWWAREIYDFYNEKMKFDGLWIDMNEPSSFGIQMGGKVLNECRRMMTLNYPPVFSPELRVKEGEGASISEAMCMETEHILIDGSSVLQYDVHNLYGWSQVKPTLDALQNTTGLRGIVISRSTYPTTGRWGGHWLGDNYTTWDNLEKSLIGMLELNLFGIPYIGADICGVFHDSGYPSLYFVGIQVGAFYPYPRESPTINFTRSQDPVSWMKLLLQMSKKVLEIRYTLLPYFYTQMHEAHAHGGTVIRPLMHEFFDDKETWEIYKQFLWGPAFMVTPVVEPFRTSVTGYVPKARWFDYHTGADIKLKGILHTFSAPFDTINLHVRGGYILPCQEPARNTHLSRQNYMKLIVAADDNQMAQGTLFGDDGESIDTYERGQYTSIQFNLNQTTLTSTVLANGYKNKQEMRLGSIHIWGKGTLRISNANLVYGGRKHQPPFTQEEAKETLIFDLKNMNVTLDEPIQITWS
Chain of Sucrase-isomaltase, intestinal (Rattus norvegicus) (P23739 1-1013 limits assumed): as the sequence (P23739 1-1013 limits assumed) above
Chain of Sucrase-isomaltase, intestinal (Rattus norvegicus) (P23739 1014-1841 limits assumed): as the sequence (P23739 1014-1841 limits assumed) above

IC50 [1] | IC50 [2] | IC50 [3] | inhibition [4] | inhibition [5] | Structure (SMILES)
5.2 µM |  |  |  |  | O=S(=O)([O-])O[C@@H](CO)[C@H](O)C[S@+]1C[C@@H](O)[C@H](O)[C@H]1CO [SALACINOL]
7.2 µM |  |  |  |  | O=S(=O)([O-])O[C@@H]([C@H](O)[C@H](O)[C@@H](O)CO)[C@H](O)C[S+]1C[C@@H](O)[C@H](O)[C@H]1CO (stereo not given in full) [KOTALANOL]
 | 2.6 µM | 0.29 µM |  |  | O=S(=O)([O-])OC[C@H](O)C[S@+]1C[C@@H](O)[C@H](O)[C@H]1CO [SALAPRINOL]
 | 8.5 µM | > 236 µM | 28% | 32% | O=S(=O)([O-])O[C@H]([C@@H](O)[C@H](O)[C@@H](O)CO)[C@H](O)C[S+]1C[C@@H](O)[C@H](O)[C@H]1CO (stereo not given in full)
 | 9 µM | > 236 µM | 34% | 45% | O=S(=O)([O-])O[C@H]([C@@H](O)[C@H](O)[C@H](O)CO)[C@H](O)C[S+]1C[C@@H](O)[C@H](O)[C@H]1CO (stereo not given in full)
 |  | > 100 µM |  |  | O=S(=O)([O-])O[C@@H]([C@H](O)[C@@H](O)CO)[C@H](O)C[S@+]1C[C@@H](O)[C@H](O)[C@H]1CO [PONKORANOL]
 | 25 µM | 23 µM |  |  | O=S(=O)([O-])O[C@H]([C@@H](O)[C@@H](O)[C@@H](O)CO)[C@H](O)C[S+]1C[C@@H](O)[C@H](O)[C@H]1CO (stereo not given in full)
 | 16 µM | > 236 µM | 8% | 25% | O=S(=O)([O-])O[C@H]([C@@H](O)[C@@H](O)[C@H](O)CO)[C@H](O)C[S+]1C[C@@H](O)[C@H](O)[C@H]1CO (stereo not given in full)

Structure (SMILES) | IC50 [1] | IC50 [2] | IC50 [3] | inhibition [4] | inhibition [5]
OCC(CO)N[C@H]1C[C@](O)(CO)[C@@H](O)[C@H](O)[C@H]1O [VOGLIBOSE] |  |  | 1.2 µM |  | 
